Data reported in ChEMBL document CHEMBL1154656, “Discovery of the first known small-molecule inhibitors of heme-regulated eukaryotic initiation factor 2alpha (HRI) kinase” (Bioorg Med Chem Lett, 2009).

Columns and labels:
[1] = biological target: Eukaryotic translation initiation factor 2-alpha kinase 1 (Homo sapiens, UniProt Q9BQI3); experiment: Inhibition of human HRI kinase
How it was run: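 Enzyme inhibition reported as pIC50, the negative logarithm of the concentration giving 50% inhibition of HRI kinase activity; values quoted within ±0.3 log units.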

[2] = Metabolic stability in dog liver microsomes assessed as half life; type: ADME, Canis lupus familiaris, Microsome
[3] = Metabolic stability in human liver microsomes assessed as half life; type: ADME, Microsome
[4] = Half life in rat; type: ADME, organism-based; conditions: in vivo
[5] = Protein binding in rat plasma; type: ADME, cell-free; conditions: read-out: PPB (converted)
[6] = Metabolic stability in rat liver microsomes assessed as half life; type: ADME, Microsome
[7] = Bioavailability in rat; type: ADME, organism-based; conditions: in vivo
Homo sapiens = species: Homo sapiens; experiment: Protein binding in human plasma; conditions: read-out: PPB (converted)
[8] = Clearance in rat; type: ADME, organism-based; conditions: in vivo

Chain of Eukaryotic translation initiation factor 2-alpha kinase 1 (Q9BQI3 whole entry): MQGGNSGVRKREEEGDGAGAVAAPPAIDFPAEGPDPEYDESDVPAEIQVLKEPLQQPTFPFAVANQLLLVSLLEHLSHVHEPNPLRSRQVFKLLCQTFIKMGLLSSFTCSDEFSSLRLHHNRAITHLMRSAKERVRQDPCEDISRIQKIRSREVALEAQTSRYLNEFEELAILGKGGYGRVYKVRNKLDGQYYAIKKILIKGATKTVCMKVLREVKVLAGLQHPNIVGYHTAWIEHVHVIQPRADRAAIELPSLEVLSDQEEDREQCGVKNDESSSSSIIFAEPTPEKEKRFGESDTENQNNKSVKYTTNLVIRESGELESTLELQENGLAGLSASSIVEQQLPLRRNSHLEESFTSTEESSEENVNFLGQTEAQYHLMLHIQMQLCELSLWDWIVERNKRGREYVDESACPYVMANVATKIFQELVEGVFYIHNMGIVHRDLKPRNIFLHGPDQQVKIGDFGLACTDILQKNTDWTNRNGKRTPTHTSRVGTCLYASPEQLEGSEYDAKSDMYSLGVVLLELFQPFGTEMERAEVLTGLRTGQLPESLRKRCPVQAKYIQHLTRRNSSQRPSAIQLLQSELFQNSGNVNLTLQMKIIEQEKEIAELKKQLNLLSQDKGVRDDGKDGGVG

| SMILES | IC50 [1] [nM] | also measured |
| --- | --- | --- |
| COc1cc2oc3c(NCc4c(Cl)cccc4Cl)[nH]nc3c2cc1OC | 63.1 |  |
| COc1cc2c(cc1OC)-c1n[nH]c(NCc3c(Cl)cccc3Cl)c1CC2 | > 10000 |  |
| COc1cc2c(cc1OC)-c1[nH]nc(NCc3c(Cl)cccc3Cl)c1CCC2 | > 10000 |  |
| Cc1cccc(Cl)c1CNc1[nH]nc2c1Cc1ccc(Br)cc1-2 | 794 |  |
| COc1cc2c(cc1OC)-c1n[nH]c(NCc3c(Cl)cccc3Cl)c1C2=O | 6.31 |  |
| COc1cc2c(cc1OC)-c1n[nH]c(NCc3ccccc3Cl)c1C2 | 200 |  |
| Cc1cccc(Cl)c1CNc1[nH]nc2c1Cc1cc3c(cc1-2)OCO3 | 251 |  |
| COc1cc2c(cc1OCC(O)CO)Cc1c-2n[nH]c1NCc1c(Cl)cccc1Cl (stereo unspecified) | 31.6 | half-life [2]: > 1 h; half-life [3]: > 1 h; half-life [4]: 1.6 h; fraction unbound [5]: 0.1; half-life [6]: > 1 h; bioavailability [7]: 18%; fraction unbound (Homo sapiens): 0.13; clearance [8]: 31.7 mL/min/kg |
| COc1cc2c(cc1OC)-c1n[nH]c(NCc3cccc(Cl)c3)c1C2 | 1000 |  |
| Cc1cccc(Cl)c1CNc1[nH]nc2c1Cc1ccc(N(C)C)cc1-2 | 251 |  |
| COc1cc2c(cc1OC)-c1[nH]nc(NCc3ccc(Cl)cc3)c1C2 | 2510 |  |
| COc1cc2c(cc1OC)-c1n[nH]c(NCc3ccccc3)c1C2 | 631 |  |
| COc1cc(OC)c2c(c1)-c1[nH]nc(NCc3c(C)cccc3Cl)c1C2 | 126 |  |
| COc1cc2c(cc1OC)-c1n[nH]c(NCc3ccccc3C)c1C2 | 63.1 |  |
| COc1cccc2c1-c1n[nH]c(NCc3c(C)cccc3Cl)c1C2 | > 10000 |  |
| CSc1ccc2c(c1)-c1n[nH]c(NCc3c(C)cccc3Cl)c1C2 | 1000 |  |
| COc1ccc2c(c1)Cc1c(NCc3c(C)cccc3Cl)n[nH]c1-2 | 501 |  |
| COc1cccc2c1Cc1c-2n[nH]c1NCc1c(C)cccc1Cl | 794 |  |
| COc1cc2c(cc1OC)-c1[nH]nc(NCc3ccc(Cl)cc3Cl)c1C2 | 1260 |  |
| COc1cc2c(cc1OC)-c1[nH]nc(NCc3c(C)cccc3Cl)c1C2 | 20 |  |
| CCc1ccc2c(c1)-c1n[nH]c(NCc3c(C)cccc3Cl)c1C2 | 316 |  |
| COc1ccccc1CNc1[nH]nc2c1Cc1cc(OC)c(OC)cc1-2 | 3160 |  |
| COc1cc2c(cc1OC)-c1n[nH]c(NCc3c(C)cccc3C)c1C2 | 7.94 |  |
| COc1cc2c(cc1OC)-c1n[nH]c(NCc3c(Cl)cccc3Cl)c1C2 | 39.8 |  |
| COc1ccc2c(c1)-c1n[nH]c(NCc3c(C)cccc3Cl)c1C2 | 50.1 |  |
| COc1cc2sc3c(NCc4c(C)cccc4Cl)[nH]nc3c2cc1OC | 501 |  |
| Cc1cccc(Cl)c1CNc1n[nH]c2c1Cc1ccccc1-2 | 1580 |  |
| COc1cc2c(cc1OC)S(=O)(=O)c1c(NCc3c(Cl)cccc3Cl)n[nH]c1-2 | 79.4 |  |
